aDG glyco up: alpha-DG glycosylation activation; Pro5-aDG cells, alpha-DG glycosylation AlphaScreen (IIH6); 0% Pro5, 100% B10-LARGE cell signal; activation, % at 10 µM; hit rate 0.22% among 360,000; AID 624168;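 active = activation of at least 8% versus controls, or a plate z-score of at least 8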;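 note: Pro5 are CHO cells carrying HIG-tagged alpha-DG that lacks glycosylation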
MPTP block: inhibitors of mitochondrial permeability transition pore. isolated mouse mitochondria, Ca2+ swelling absorbance, 30 min. hit rate 1.4% among 360,000. inhibition, % at 10 µM. AID 602449;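 active = inhibition of 50% or more, scaled per plate between neutral and stimulator controls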;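 note: 0% = DMSO wells given calcium and 100% = 1 mM EGTA wells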
XBP1 UPR activ: activators of adaptive arm of unfolded protein response (XBP1). CHO-XBP1 luciferase reporter, IRE1-XBP1 UPR activation, luminescence; percent of tunicamycin response, DMSO as zero. activation, % at 20 µM. hit rate 0.33% among 330,000;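 active = versus positive control, 20 µM dose yields 30% or more activation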;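 note: 100% = tunicamycin at 10 µg/mL and 0% = DMSO only wells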
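Assay system: IRE1-XBP1 luciferase reporter CHO line. Input: 1000 cells/well. Buffer or medium: F12 with 10% serum. Doses: 20 µM, 1% DMSO. Times: overnight seeding at 37 °C, 6 h compound treatment at 37 °C. Technique: Steady-Glo luciferase glow luminescence, 10 min after reagent addition.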
NR3A LBD binder: modulates the human NR3A ligand-binding domain | NR3A LBD differential scanning fluorimetry, Tm shift; 0% = protein alone, 100% = glycine-bound protein | Tm shift relative to glycine control, % at 25 µM | hit rate 2.5% among 340,000;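 active = melting temperature shift of at least 10% of the positive control shift, at one fixed dose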
CHOP inh: blocks CHOP induction under ER stress | CHO-K1 CHOP-promoter luciferase, tunicamycin-induced, 15-18 h | hit rate 3.8% among 220,000 | inhibition, % at 10 µM;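 active = compounds that reduced the stress-induced luciferase reporter signal by more than about 70% of percent inhibition, limit read from the data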;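 note: 0% = tunicamycin plus vehicle and 100% = wells without tunicamycin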
UPR CHOP act: apoptotic UPR (CHOP) activation; CHO-CHOP luciferase reporter, luminescence; percent of tunicamycin response over DMSO baseline; activation, % at 10 µM; hit rate 0.34% among 330,000;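 active = at 10 µM dose, activation of 40% or more, normalized to positive control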;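 note: 100% = tunicamycin at 10 µg/mL and 0% = DMSO alone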
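Dosing – one dose, 10 µM in 0.5% DMSO · System – CHO-CHOP cells, stable luciferase reporter of PERK-eIF2a-CHOP signalling · Input – 500 cells/well · Control set – tunicamycin 10 µg/mL final as positive, DMSO-only wells as negative · Timing – 6 h compound treatment, 37 °C · Measure – % activation vs tunicamycin · Technique – luminescence read with Steady-Glo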
An asterisk follows results filed as active; . = no result given. The list is not random: actives were taken first. Their share in the collection is about 5.6%.

SMILES | aDG glyco up | MPTP block | XBP1 UPR activ | NR3A LBD binder | CHOP inh | UPR CHOP act
O=C(OCC(=O)N1CCC(Cc2ccccc2)CC1)c1cc(Br)ccc1O | 0 | -1 | 1 | 0 | . | 0
CCn1c(NC(=O)c2ccc(F)cc2)c2ccccc2nc1=O | 0 | 2 | -1 | 1 | 10 | -1
O=C(Cc1nnc(NC(=O)Nc2ccccc2)s1)Nc1ccccc1 | 0 | 4 | -2 | 12* | 2 | 0
COCCNC(=O)C1(C)CCCN(Cc2csc3ccccc23)C1 (centres undefined) | 0 | 0 | . | . | . | .
Cc1cc(C)cc(NC(=O)Cc2ccc(S(=O)(=O)N3CCCC3)s2)c1 | 0 | 0 | -4 | -3 | . | 2
O=[N+]([O-])c1cccnc1N1CCC(c2cc(-c3ccc(Cl)cc3)n[nH]2)CC1 | 2 | 4 | 0 | 7 | 100* | 2
COc1cccc(-c2csc(N3CCN(C(=S)NCC(C)C)CC3)n2)c1 | 0 | 2 | -5 | 2 | . | 0
CC[C@@]1(C(=O)OC)N[C@H](CN(C)C(=O)COC)[C@@H]2C(=O)N(Cc3ccccc3)C(=O)[C@@H]21 | 0 | -1 | -2 | -2 | . | 0
CCN=c1scc(-c2ccc3c(c2)NC(=O)CO3)n1N=C1CCCC1 | 2 | 35 | -1 | -2 | . | -2
CS(=O)(=O)N(Cc1ccc(C(=O)NN=C2CCCCCC2)cc1)c1ccccc1 | 0 | -2 | 0 | 13* | -6 | 0
Cc1ccc(NC(=O)c2cccc(S(=O)(=O)N3CCN(c4ccccc4)CC3)c2)nc1 | 1 | 2 | 0 | 28* | . | 2
CN(C)c1ccc(-c2csc(C(C)(O)c3ccc(F)c(F)c3)n2)cc1 (centres undefined) | 0 | 15 | . | . | . | .
Cn1c(SCc2ccc(Cl)cc2)nc(C(F)(F)F)cc1=O | 0 | 1 | 0 | 4 | 73* | -1
COc1ccccc1OCC(=O)NNC(=O)Nc1ccc(Cl)cc1 | 0 | 0 | 2 | 1 | 15 | -1
COC(=O)c1cnc(SCc2ccc(Cl)cc2)n1C | 0 | 2 | -2 | -3 | 75* | 3
CCOc1cccc(-c2nc(C(N)=O)c3[nH]c(=O)n(-c4cccc(Cl)c4)c3n2)c1O | 0 | -1 | 3 | 3 | 95* | 1
Cc1cc(C)cc(NC(=O)Cn2c(=O)oc3cc(S(=O)(=O)N4CC(C)CC(C)C4)ccc32)c1 (centres undefined) | 0 | 1 | -4 | -2 | 83* | 2
Cn1ncc2c(Nc3cccc(Cl)c3)nc(Nc3cccc(Cl)c3)nc21 | 0 | 2 | 5 | 31* | -4 | 3
CC1=NN(Cc2c(C)nn(Cc3ccccc3)c2C)C(C)(C)C1 | 0 | -1 | 1 | 1 | -8 | 2
COc1ccc(NC(=S)Nc2ccc(N)c([N+](=O)[O-])c2)cc1 | 0 | 2 | 5 | 12* | 2 | 3
C[C@@H]1CC=C[C@H]2[C@H]1C(=O)N(Cc1ccccc1)[C@H]2c1ccc(-c2ccc(N(C)C)cc2)cc1F | 0 | 5 | -2 | 1 | -3 | -3
O=c1[nH]c2cc(Cl)cc([N+](=O)[O-])c2c2ccc(Cl)cc12 | 0 | -1 | . | . | . | .
O=C(NCc1ccco1)Nc1nnc([C@H]2C[C@H](O)[C@@H](CO)O2)s1 | 0 | 2 | . | . | . | .
Cc1ccc2scc(CN3CCCC3)c2c1 | 0 | 0 | -1 | 0 | . | -1
COc1ccc(OCC(=O)Nc2cc3oc4ccccc4c3cc2OC)cc1 | 0 | 1 | 25 | -11 | 39 | 6
O=C(COC(=O)COc1cccc(F)c1)NCCC1=CCCCC1 | 0 | -1 | 1 | 0 | 5 | -1
O=C(CSC1=N/C(=C/c2ccco2)C(=O)N1c1ccc(OC(F)F)cc1)NC1CCS(=O)(=O)C1 (centres undefined) | 0 | -2 | -3 | 0 | 17 | 0
COc1ccccc1NC(=O)/C(=C/c1cccc([N+](=O)[O-])c1)c1ccccc1 | 0 | 0 | -3 | 11* | 26 | 6
CCOC(=O)c1c(C)oc2ccc(OCC(N)=O)cc12 | 0 | 1 | 2 | -9 | 23 | 0

Compound activity deposited in PubChem BioAssay by several laboratories.
